Assay results as given in ChEMBL document CHEMBL1177753, “Cytotoxic bisbenzylisoquinoline alkaloids from the roots of Cyclea racemosa” (J Nat Prod, 2010).

Experiments:
Format in all cases: functional, cell-based
[1] = tested on: Bel-7402; experiment: Cytotoxicity against human Bel7402 cells after 3 days by MTT assay; conditions: Bel-7402, 72 h
How it was run: (§1)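 Human tumor cells grown in RPMI-1640 with 5% fetal bovine serum. Freshly trypsinized cells seeded at 5000 cells per well in 96-well plates. Compounds added from DMSO-diluted stock. After three days of culture, attached cells stained with MTT, bound dye solubilized, absorbance read at 540 nm. IC50 taken as the concentration giving 50% growth inhibition, averaged from triplicate determinations.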

[2] = tested on: A2780; experiment: Cytotoxicity against human A2780 cells after 3 days by MTT assay; conditions: A2780, 72 h; how it was run: as §1
[3] = tested on: HCT-8; experiment: Cytotoxicity against human HCT8 cells after 3 days by MTT assay; conditions: HCT-8, 72 h; how it was run: as §1

## CC(=O)O[C@H]1C(=O)[C@@]2(C)[C@H]([C@H](OC(=O)c3ccccc3)[C@]3(O)C[C@H](OC(=O)[C@H](O)[C@@H](NC(=O)c4ccccc4)c4ccccc4)C(C)=C1C3(C)C)[C@]1(OC(C)=O)CO[C@@H]1C[C@@H]2O [PACLITAXEL]
[1]
  IC50: 1.8 µM
[2]
  IC50: 0.65 µM
[3]
  IC50: 0.67 µM

## COc1ccc2cc1Oc1cc3c(cc1OC)CCN(C)[C@@H]3Cc1ccc(cc1)Oc1c(OC)c(O)cc3c1[C@H](C2)N(C)CC3 [RACEMOSIDINE C]
[1]
  IC50: 7.53 µM
[2]
  IC50: > 10 µM
[3]
  IC50: 6.04 µM

## COc1cc2c3cc1Oc1cc(ccc1O)C[C@H]1c4c(cc(OC)c(OC)c4Oc4ccc(cc4)C[C@H]3N(C)CC2)CCN1C [RACEMOSIDINE B]
[1]
  IC50: 4.62 µM
[2]
  IC50: > 10 µM
[3]
  IC50: 9.72 µM

## COc1cc2c3cc1Oc1c(O)c(OC)cc4ccnc(c14)Cc1ccc(cc1)Oc1cc(ccc1O)C[C@H]3[N+](C)([O-])CC2 (stereo partly drawn) [RACEMOSININE C]
[1]
  IC50: > 10 µM
[2]
  IC50: > 10 µM
[3]
  IC50: > 10 µM

## COc1cc2c3cc1Oc1c(O)c(OC)cc4ccnc(c14)Cc1ccc(cc1)Oc1cc(ccc1O)C[C@H]3N(C)CC2 [RACEMOSININE B]
[1]
  IC50: > 10 µM
[2]
  IC50: > 10 µM
[3]
  IC50: > 10 µM

## COc1cc2c3cc1Oc1cc(ccc1O)C[C@@H]1c4c(cc(OC)c5c4Oc4ccc(cc4CO5)C[C@H]3N(C)CC2)CCN1C [RACEMOSIDINE A]
[1]
  IC50: 6.09 µM
[2]
  IC50: 6.7 µM
[3]
  IC50: 2.8 µM
